Screening results from PubChem BioAssay.
HUVEC prolif 384: blocks proliferation of human endothelial cells; HUVEC proliferation, CellTiter-Glo luminescence, 72 h; active compounds read low; 1.1% of 86,000 active; viability, % at 10 µM (by protocol);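 active = viability at or below 30%; inactive = viability above 30%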
Fibroblast inh: blocks proliferation of human lung fibroblasts; LL 47 human lung fibroblast viability, ATP luminescence; active compounds read low; viability, % at 10 µM; 1.1% of 85,000 active;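 active = viability at or below 50% in the single dose screen; inactive = viability above 50%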;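 also: compound exposure lasted 72 h before the ATP readout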
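Material: Human LL 47 lung fibroblast cells | Input: 1,150 cells/well | Buffer or medium: IMEM plus 15% FBS | Compound dosing: 0.1% DMSO in all compound wells | Times: Overnight cell rest, 72 h compound treatment at 37 °C | Signal: CellTiter-Glo luminescence measuring cellular ATP | Measure: % viability versus median cells-only luminescence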
E coli WT exp: E. coli BW25113 growth inhibition, expanded screen. 0.15% of 98,000 active. AID 710. growth inhibition, % at 100 µM. OD600 absorbance;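 active = growth inhibition above about 50% at one test dose, limit read from the data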;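 also: growth measured after 20 h incubation at 37 °C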
Jurkat viability: cytotoxic compounds reducing Jurkat cell viability; inhibition, % at 4 µM; AID 463; 1.2% of 56,000 active; Jurkat E6.1 viability, ATP luminescence, 48 h;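 active = inhibition above the mean inhibition of all tested compounds plus 3 SD, cut at about 28% in these data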
H69AR inhibit: growth inhibitors of human H69AR lung tumor cells; H69AR lung tumor viability, ATP luminescence, 72 h; active compounds read low; viability, % at 10 µM; 6% of 85,000 active;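 active = viability at or below 40%; inactive = viability above 40%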;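 also: multidrug resistant small cell line overexpressing MRP-1 efflux transporter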
Ecoli tolC: growth inhibitors of E. coli BW25113 tolC mutant | OD615 | growth inhibition, % at 10 µM (by protocol) | 2.2% of 65,000 active | AID 573;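 active = growth inhibition at or above a cutoff equal to the mean over every tested compound plus 3 SD, cut at about 60% in these data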;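 also: growth measured after 20 h incubation at 37 °C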
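System: E. coli ΔtolC::kan strain BW25113; Buffer or medium: LB broth supplemented with 50 µg/mL kanamycin; Compound: 10 µM final, single dose; Incubation: bacterial growth with compound for 20 h at 37 °C; Signal: A615 absorbance measurement; Evaluation: growth inhibition in percent.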
A number is an active result; . = inactive; / = no result given. The list is not random: actives were taken first. Their share in the collection is about 6.4%.

SMILES | HUVEC prolif 384 | Fibroblast inh | E coli WT exp | Jurkat viability | H69AR inhibit | Ecoli tolC
Cc1ccc(NC(=O)CSc2nnc(Cn3c(=O)sc4ccccc43)n2C)cc1Cl | . | . | . | . | 29 | .
COCC(C)n1c(C)cc(C(=O)COC(=O)c2ccc(N3CCCC3=O)cc2)c1C (configuration not stated) | . | . | . | . | . | .
Cc1cccc(C)c1N1CCN(c2ccc3nnc(C(F)(F)F)n3n2)CC1 | 13 | . | . | / | 25 | /
COc1cc2nc(NCCCN3CCN(C)CC3)n3nc(-c4ccccc4)nc3c2cc1OC | 25.1 | . | . | / | 28.4 | /
CCN1CCN(C(=O)c2cn(CCOC)c(=O)c3c2c2ccccc2n3C)CC1 | . | / | . | . | . | .
CCN(C(=O)c1c(C)cc(=O)oc1C)c1ccc2c(c1)OCO2 | . | . | . | / | . | /
CCN(CC)S(=O)(=O)c1ccc(-c2nnc(SCc3nnc(-c4ccc(C)cc4)o3)o2)cc1 | . | . | . | . | 3.3 | .
CCCCOc1ccccc1NC(=O)Cn1c(-c2nonc2N)nc2ccccc21 | / | / | . | 33 | / | .
N#CC1=C(N)N(c2ccccc2)C(c2ccco2)C1(C#N)C#N (configuration not stated) | / | / | . | . | / | .
O=C1NN(c2ccccc2)C(=O)/C1=C\c1cccc(OC(=O)c2cccs2)c1 | . | . | . | / | 3.8 | /
O=C(CN1CCN(c2cccc(C(F)(F)F)c2)CC1)Nc1cccc(C(F)(F)F)c1 | . | . | . | / | . | /
Cc1cc2nc(NC3=NCN(CCCN4CCOCC4)CN3)nc(C)c2cc1C | . | / | / | . | . | .
CCOc1ccc2nc(NC(=O)CSc3ccc(Cl)cc3)sc2c1 | . | . | . | / | . | /
CCN(C(=O)c1coc(=O)c(Br)c1)c1ccc2c(c1)OCO2 | . | . | . | . | 2.0 | .
CCOC(=O)c1[nH]nc2c1C(=O)N(Cc1ccccc1)C2=O | . | . | . | . | . | .
CC(C)(C)C(=O)/C(=C\c1ccc([N+](=O)[O-])cc1)n1cncn1 | 2.1 | 2.1 | / | / | . | /
N#CC1=C(O)C(c2ccccc2)n2c1nc(=O)c1ccccc12 (configuration not stated) | . | . | . | . | . | .
O=C(Nc1cc(C(F)(F)F)ccc1-n1cncn1)c1ccc(-c2ccccc2)cc1 | . | . | . | / | . | /
CCc1ccc(NC(=O)CSc2nnc(Cn3c(=O)sc4ccccc43)n2C)cc1 | . | . | . | . | . | .
Cc1ccc(S(=O)(=O)Cn2nnnc2C(c2ccc(F)cc2)N2CCC(C(N)=O)CC2)cc1 (configuration not stated) | . | . | . | . | . | .
Cc1ccc(OCc2nc(C#N)c(NCc3ccc4c(c3)OCO4)o2)cc1 | . | . | . | / | . | 81
Cc1cccc(Cn2c(NCCO)nc3c2c(=O)n(C)c(=O)n3C)c1 | . | . | . | 89 | . | .
C=CCn1c(N)cc(=O)nc1SC(C)C(=O)Nc1cccc2ccccc12 (configuration not stated) | . | . | / | / | . | /
CCOC(=O)c1nn(-c2ccc3c(c2)OCO3)cc1O | . | . | . | . | . | .
O=C(/C=C/NNC(=O)c1ccccc1)c1ccc(Br)cc1 | . | . | . | / | 34.2 | /
SMILES | HUVEC prolif 384 | Fibroblast inh | E coli WT exp | Jurkat viability | H69AR inhibit | Ecoli tolC
COc1ccc(OC)c(NS(=O)(=O)c2ccc(N3CCCC3=O)cc2)c1 | / | / | . | / | / | .
O=C(O)c1cccc(NC(=O)c2cccc(S(=O)(=O)N3CCCCC3)c2)c1 | . | . | . | . | . | .
O=C(O)c1cc(S(=O)(=O)NCC2CCCO2)ccc1Cl (configuration not stated) | . | . | . | . | . | .
CCOC(=O)CSc1cccc2cccnc12 | . | 46 | . | . | 0.3 | .
COc1ccccc1-c1cc(C(=O)Nc2ccccc2SC)no1 | . | / | . | . | . | .
CC(C)COc1ccc2[nH]c3c(c2c1)CCCC3=O | 19.5 | . | . | / | . | /
COC(=O)c1[nH]c2ccc(Br)cc2c1NC(=O)C(C)N1CCN(C2CCCCC2)CC1 (configuration not stated) | 28.8 | 24.6 | . | . | 14.6 | .
CC1CCCCN1C(=O)COC(=O)c1n[nH]c2ccccc12 (configuration not stated) | . | . | . | / | . | /
COCCNC(=S)NC12CC3CC(CC(C3)C1)C2 | . | . | . | / | . | /
O=C(N/N=C/c1cccs1)C1COc2ccccc2O1 (configuration not stated) | . | . | . | / | 24.4 | /
CC1Cc2ccccc2N1C(=O)c1cc2sccc2n1Cc1ccc(F)cc1 (configuration not stated) | . | . | / | / | . | /
CCOc1cccc(C(=O)Nc2ccc3oc(Cc4ccc(Cl)cc4)nc3c2)c1 | . | . | . | / | 23.7 | /
CC(NC(=O)c1ccccc1)C(c1cccs1)N1CCOCC1 (configuration not stated) | . | . | . | / | . | /
Cn1c(SCC(=O)N2CCCCCC2)nc2c([nH]c3ccccc32)c1=O | . | . | . | / | 37.6 | .
C=CCn1c(Cc2cccs2)nnc1SCC(=O)NCc1ccco1 | . | . | . | / | . | /
Cc1ccccc1NC(=S)NNc1ncc(C(F)(F)F)cc1Cl | / | / | . | / | / | /
CCC(=O)Nc1ccc2c(c1)nc(CN1CCN(C(C)=O)CC1)n2C | . | . | . | / | . | /
CCOC(=O)c1sc(N)c(C#N)c1CSc1nnc(C2CCCCC2)n1N | . | . | . | . | . | .
CC1=C(c2ccc(Cl)cc2)[N+](=O)C(C)(C)N1[O-] | . | . | / | / | . | .
COc1cccc2cc(-c3cn4ccc(C)cc4n3)c(=O)oc12 | . | . | / | / | . | /
COc1cccc(N2CCN(C(=S)NCc3ccco3)CC2)c1 | / | / | . | / | / | /
CCCCCCc1nc2ccccc2c(=O)n1NC(=O)c1c(O)c2cccc3c2n(c1=O)CCC3 | . | . | . | / | 24.8 | /
Cc1ccc(Oc2ccc(S(=O)(=O)N3CCOCC3)cc2C(N)=O)c(-n2nc3ccccc3n2)c1 | . | . | . | 87.0 | 31.4 | .
CCCCN(NC(C)=O)c1nc(Cl)nc(NC(C)C)n1 | . | . | . | / | . | /
O=C(c1ccc(COc2c(F)c(F)cc(F)c2F)o1)N1CCN(c2ccc(Cl)cc2)CC1 | . | . | . | . | . | 62
SMILES | HUVEC prolif 384 | Fibroblast inh | E coli WT exp | Jurkat viability | H69AR inhibit | Ecoli tolC
CC(C)(C)c1[nH]nc2c1C(Cc1ccccc1)C(C#N)=C(N)O2 (configuration not stated) | . | . | . | . | / | 64.2
c1ccc(-c2noc(-c3cccc4ccccc34)n2)nc1 | . | . | . | . | 38 | .
CC(=O)Nc1ccc2nc(SCC(=O)Nc3ccc(N4CCOCC4)c(Cl)c3)sc2c1 | / | / | . | / | / | /
Cc1ccc(CNC(=O)CSc2n[nH]c(N)n2)cc1 | . | . | . | . | . | .
O=C(CCl)NCc1c(Cl)cccc1-n1cccc1 | / | / | . | / | / | /
CCN(CC)C(=O)C1CCCc2c1[nH]c1ccc(Cl)cc21 (configuration not stated) | . | . | / | 40 | . | .
